Compound activity (PubChem BioAssay)
NTR1 ag: agonists of human NTR1, primary screen, imaging, U2OS cells, beta-arrestin-GFP, high content; Neurotensin receptor type 1 (Homo sapiens), P30989; NTR1-U2OS beta-arrestin-GFP spot imaging, agonist mode; activation, % at 20 µM; 330,000 tested, 0.17% active;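 active means activation at or above 40% of the spot to cytoplasm intensity ratio, with at least 20 cells analyzed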;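 further: 0% = DMSO without peptide and 100% = 100 nM NTR1 peptide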
Arrestin-AP2 inh: inhibitors of beta-arrestin/AP2 binding, primary screen, biochemical, GPCR trafficking, flow cytometry; beta-arrestin 1 C-terminal peptide binding to AP2 beta2-adaptin appendage (human); FITC-arrestin peptide / GST-AP2 beads; AP2 beta2 appendage carries R879A mutation; 340,000 tested, 0.31% active; inhibition, % at 10 µM;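 active means inhibition above a set limit, near 3 SD of compounds lacking own fluorescence, cut at about 54% in these data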;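 further: plate controls were DMSO wells for no effect and 5 µM unlabelled arrestin peptide for full effect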
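System: GST-AP2 R879A bound to glutathione beads, E. coli-expressed. Also added: 50 nM FITC-arrestin peptide. Schedule: compound with beads 12 min RT, then probe 1 h RT. Signal: bead flow cytometry, FITC channel. Read-out basis: percent response.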
PLC-beta3 inh: human PLC-beta3 inhibitors, primary screen, biochemical, fluorescence; 1-phosphatidylinositol 4,5-bisphosphate phosphodiesterase beta-3 (Homo sapiens), Q01970; inhibition, % at 12.2 µM; 370,000 tested, 0.18% active; Purified PLC-beta3, fluorogenic substrate;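 further: 0% = median of compound wells on plate and 100% = full blocker control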
Target sequence (Q01970 whole entry, looked up): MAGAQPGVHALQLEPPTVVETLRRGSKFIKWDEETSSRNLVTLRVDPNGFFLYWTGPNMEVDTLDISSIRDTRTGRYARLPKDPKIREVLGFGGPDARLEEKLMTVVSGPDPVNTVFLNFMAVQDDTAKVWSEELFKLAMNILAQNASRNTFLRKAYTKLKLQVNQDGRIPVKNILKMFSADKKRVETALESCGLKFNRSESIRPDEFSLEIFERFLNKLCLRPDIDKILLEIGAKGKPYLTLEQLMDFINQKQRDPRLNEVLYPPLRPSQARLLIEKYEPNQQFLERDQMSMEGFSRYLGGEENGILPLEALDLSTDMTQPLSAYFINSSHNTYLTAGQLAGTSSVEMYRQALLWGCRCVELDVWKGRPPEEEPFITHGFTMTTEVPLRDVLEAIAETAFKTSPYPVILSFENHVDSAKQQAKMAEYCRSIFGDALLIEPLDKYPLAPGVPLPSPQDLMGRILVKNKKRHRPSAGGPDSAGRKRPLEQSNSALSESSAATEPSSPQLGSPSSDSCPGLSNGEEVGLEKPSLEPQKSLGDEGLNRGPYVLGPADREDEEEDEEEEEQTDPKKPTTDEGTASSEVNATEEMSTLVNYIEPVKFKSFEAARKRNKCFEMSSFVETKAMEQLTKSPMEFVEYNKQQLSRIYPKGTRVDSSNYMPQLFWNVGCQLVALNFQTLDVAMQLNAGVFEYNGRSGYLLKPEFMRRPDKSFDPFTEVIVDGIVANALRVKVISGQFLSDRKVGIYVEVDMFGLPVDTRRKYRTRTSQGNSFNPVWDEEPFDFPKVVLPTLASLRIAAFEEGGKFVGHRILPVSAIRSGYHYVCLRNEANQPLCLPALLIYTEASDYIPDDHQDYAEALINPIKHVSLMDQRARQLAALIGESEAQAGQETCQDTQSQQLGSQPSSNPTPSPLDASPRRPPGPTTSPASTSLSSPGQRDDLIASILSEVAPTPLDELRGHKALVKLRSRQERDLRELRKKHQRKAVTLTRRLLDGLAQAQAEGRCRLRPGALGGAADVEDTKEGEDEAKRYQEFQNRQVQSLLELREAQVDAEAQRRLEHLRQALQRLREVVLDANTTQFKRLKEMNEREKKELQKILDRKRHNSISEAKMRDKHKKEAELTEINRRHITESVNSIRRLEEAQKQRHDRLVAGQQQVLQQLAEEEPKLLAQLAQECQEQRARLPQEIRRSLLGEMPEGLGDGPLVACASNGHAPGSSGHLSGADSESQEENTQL
PLCg1 inh: PLC-gamma1 enzyme inhibitors, primary screen, biochemical, fluorescence, purified enzyme; 1-phosphatidylinositol 4,5-bisphosphate phosphodiesterase gamma-1 (Homo sapiens), P19174; fluorogenic substrate; inhibition, % at 12.2 µM; 370,000 tested, 0.84% active; in the data active means inhibition above about 9.5%
PLCg1 ctr: PLC-gamma1 enzyme inhibitors, counter-screen for PLC-beta3 inhibitor project, biochemical, fluorescence; shares compounds with PLCg1 inh; purified PLC-gamma1, fluorogenic substrate; inhibition, % at 12.3 µM; 3,300 tested, 3.1% active; in the data active means inhibition above about 9.5%
PLCbeta3 conf: PLC-beta3 inhibitor confirmation, biochemical, fluorescence, purified enzyme; 3,300 tested, 1% active; shares compounds with PLCg1 inh; fluorogenic substrate fluorescence; inhibition, % at 12.3 µM
Numbers without * were called inactive; i = inactive; / = not tested or not shown. Compounds with a hit are over-represented: about 1.3% of the library has one in this group of screens. Unless noted, no stated cut-off is given here; in the data, active means inhibition above about 11%; inactive means the rest.

SMILES	NTR1 ag	Arrestin-AP2 inh	PLC-beta3 inh	PLCg1 inh	PLCg1 ctr	PLCbeta3 conf
COc1ccc(S(=O)(=O)N(C)C)cc1NC(=O)[C@H](Cc1ccccc1)N1C(=O)c2ccccc2C1=O	2	2	5	9.8*	1	4
O=C(Nc1ccc(Cl)cc1)Nc1ccccc1C(=O)N1CCCC1	/	/	-9	-9	/	/
Cc1ccc(-c2c[n+](CC(=O)Nc3ccccc3C)c3n2CCC3)cc1	0	22	-5	9.8*	-1	2
O=C(OCC#CCSc1nnc(-c2cccc3ccccc23)o1)c1ccc(OC(F)(F)F)cc1	/	/	-4	-3	/	/
O=C(O)C1Nc2c(O)cccc2C2C=CCC12 (stereo not drawn)	0	7	7	18*	-3	-7
COC(=O)CSc1nnc(-c2cccs2)o1	/	/	0	-2	/	/
O=S(=O)(c1ccccc1)c1cnn(-c2ccccc2)c1-c1ccc(F)cc1	3	6	15*	-2	-6	13*
CCOC(=O)C(NC(=O)c1ccccc1)(Nc1cccc(C)n1)C(F)(F)F (stereo not drawn)	0	6	1	2	/	/
COc1cccc(/C=C2\CC3(OC(=O)C4CCCCC4)CCCN2C3)c1 (stereo not drawn)	/	/	-6	-9	/	/
CC(=O)Nc1cccc(-c2nnc3n2CC(C)S3)c1 (stereo not drawn)	1	-32	5	15*	-6	-2
O=C(O)c1ccc(Cl)cc1NC(=O)C1CCCO1 (stereo not drawn)	2	2	12*	2	-6	-6
Cc1sc2ccccc2c1CNC[C@H]1O[C@@H](n2cnc(C(N)=O)n2)[C@H](O)[C@@H]1O	/	3	3	9.8*	-4	-3
COc1ccc(NC(=O)CN(C)C(=O)C2CC(=O)N(CCc3ccc(OC)c(OC)c3)C2)cc1 (stereo not drawn)	/	3	-2	4	/	/
COc1ccccc1-c1nnc(SC(C(=O)c2c[nH]c3ccccc23)c2ccccc2)n1C (stereo not drawn)	5	-4	0	2	/	/
Cc1cccc(NS(=O)(=O)c2ccc3c(c2)Cc2cc(S(=O)(=O)Nc4cccc(C)c4C)ccc2-3)c1C	/	-1	4	10*	-7	-2
CCCCn1c(SCC(=O)c2ccc(O)c(O)c2)nc2ccsc2c1=O	4	/	/	/	/	/
COc1ccc(NCC(=O)N/N=C/c2c(C)nn(Cc3ccccc3)c2Cl)cc1	-1	5	-1	-2	/	/
COC(=O)C1=C(C)N(C)C(=NCc2ccc(C(F)(F)F)cc2)NC1c1ccc(Cl)cc1 (stereo not drawn)	/	/	6	5	/	/
O=C(c1ccccc1Cl)N1CCSCCS1(=O)=O	/	/	-1	0	/	/
CC(=O)N1CCN(c2cc(-c3ccco3)nc3cc(-c4ccccc4)nn23)CC1	/	/	i	i	/	/
CN(Cc1ccccc1)C(=O)COC(=O)COc1ccc(C#N)cc1	0	-13	0	9.8*	-4	1
Cc1c(NC(=O)CN2CCN(c3ccccc3)CC2)c(=O)n(-c2ccccc2)n1C	-1	4	4	0	/	/
COc1ccc(-c2nnc(SC(C)C(=O)Nc3nccs3)n2Cc2ccccc2)cc1OC (stereo not drawn)	-1	3	2	9.8*	-5	-3
N#CCC[C@@H]1CC[C@]2(CCCN(Cc3ccc(Cl)cc3)C2)O1	/	/	-1	-2	/	/
COC(=O)c1cc2c(c3c4ccccc4n(S(=O)(=O)c4cccc(C)c4)c13)C(=O)N(Cc1ccc(N(C)C)cc1)C2	/	/	-24	-18	/	/
COc1ccc2c(c1)CCCN2C(=O)C1CCCN(S(=O)(=O)c2cccc3ccccc23)C1 (stereo not drawn)	/	/	-1	2	/	/
Brc1cccc(C2Nc3cccc4cccc(c34)N2)c1	1	21	-14	-10	/	/
